“Also recorded” adds a separate entry of the source.
How the values were obtained:
[1] = test system: MIA-induced cartilage degeneration in rat knee; experiment: MIA rat model of OA via IA dosing, joint histology; type: in vivo, male Sprague Dawley rats
Outline: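 Cartilage damage was induced in male Sprague Dawley rats with 2 mg MIA in 40 μl, injected into the right knee. On days 5, 12 and 19 after MIA, rats received intra-articular injections (8 per group) of vehicle, test compound (1 mg, saline suspension) or triamcinolone (0.06 mg). Naive rats (5) received no injections. Right knees were taken on day 26 for histology of the MTP, MFC, LTP and LFC surfaces and their mean. Groups were compared with vehicle by one-way ANOVA or Kruskal-Wallis with post-test, significance p<0.05.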

[2] = In-vivo single dose oral rat pharmacokinetics; conditions: oral 1 mg/kg, male Lewis rats
Outline: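 Male Lewis rats, 3 per group, were fasted at least 16 h before dosing, with food returned about 4 h after. A 0.5 mg/mL suspension in 0.5% methylcellulose (400 cps) was given by gavage at 1.0 mg/kg (2 mL/kg). Jugular-catheter blood (K2EDTA) was drawn pre-dose and at 0.25–24 h. Plasma was obtained at 2200xg for 10 min, refrigerated. AUC(0-inf) came from the arithmetic mean concentration–time curve.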

[3] = IA days 5, 12, 19, histology day 26, AQU-019 1 mg
[4] = IA days 5, 12, 19, histology day 26, AQU-019 1 mg, Triamcinolone 0.06 mg
[5] = IA days 5, 12, 19 after MIA, histology day 26, AQU-019 1 mg, significant

Row | Compound | Bone resorption vs Vehicle (in words) [1, 3] | Osteophyte scores/measurement vs Vehicle (in words) [1, 3] | Cartilage degeneration / chondroprotection vs Vehicle (in words) [1, 4] | Reduction in the mean loss on the LTP and LFC vs Vehicle [1, 5] | Reduction in the mean loss, mean of all surfaces vs Vehicle [1, 5] [%] | Improvement in AUC(0-infinity) over non-deuterated parent 18 [2] [%] | Increase of AUC(0-t) over non-deuterated parent 18 [2] [%] | Increase of Cmax over non-deuterated parent 18 [2] [%] | Reduction of osteophyte scores/measurement vs Vehicle ([1]; IA days 5, 12, 19, day 26, Triamcinolone 0.06 mg, P<0.05) | Reduction of bone resorption, overall mean vs Vehicle ([1]; IA days 5, 12, 19, day 26, Triamcinolone 0.06 mg, significant) [%] | Cell loss vs Vehicle (in words) ([1]; IA days 5, 12, 19, histology day 26, Triamcinolone 0.06 mg)
1 | [2H]C([2H])(NC(=O)c1cc(C(=O)NCc2ccc(F)c(C)c2)ncn1)c1ccc(C(=O)O)cc1 [AQU-019, 4-(Dideutero-{[6-(4-fluoro-3-methyl-benzylcarbamoyl)-pyrimidine-4-carbonyl]-amino}-methyl)-benzoic acid] | trend of reduced resorption compared to Vehicle but was not statistically significant; also recorded: while reduced, was not statistically significant | no reduction in osteophyte measurement; also recorded: comparable to Vehicle control; also recorded: no effect on osteophytes measurement | significant chondroprotection | 21–22% | 16 | 64 | 68 | 17 | – | – | –
2 | C[C@]12C=CC(=O)C=C1CC[C@H]1[C@@H]3C[C@@H](O)[C@](O)(C(=O)CO)[C@@]3(C)C[C@H](O)[C@@]12F [Triamcinolone, reference compound] | – | – | no reductions in cartilage degeneration | – | – | – | – | – | 40–47% | 43 | no significant reductions in cell loss
